In ChEMBL document CHEMBL3593176, “Design and biological evaluation of novel 4-(2-fluorophenoxy)quinoline derivatives bearing an imidazolone moiety as c-Met kinase inhibitors” (Bioorg Med Chem, 2015):

Tests used:
A549 = experiment: cells; conditions: Homo sapiens, A549, 72 h
cells [1] = conditions: Homo sapiens, NCI-H460, 72 h
HT-29 = experiment: cells; conditions: Homo sapiens, HT-29, 72 h
cells [2] = conditions: Homo sapiens, MKN-45, 72 h
[3] = target: Hepatocyte growth factor receptor (Homo sapiens, UniProt P08581); experiment: Inhibition of c-Met (unknown origin) using poly (Glu, Tyr) 4:1 as substrate after 30 mins by HTRF assay
[4] = Potency index, ratio of foretinib IC50 to compound IC50 for human H460 cells; assay type: functional
MKN-45 = experiment: Potency index, ratio of foretinib IC50 to compound IC50 for human MKN45 cells; assay type: functional
[5] = target: Vascular endothelial growth factor receptor 2 (Homo sapiens, UniProt P35968); experiment: Inhibition of VEGFR-2 (unknown origin) using poly (Glu, Tyr) 4:1 as substrate after 30 mins by HTRF assay
[6] = target: Mast/stem cell growth factor receptor Kit (Homo sapiens, UniProt P10721); experiment: Inhibition of c-Kit (unknown origin) using poly (Glu, Tyr) 4:1 as substrate after 30 mins by HTRF assay
Procedure, shortened: (§1)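 Purified tyrosine kinase with poly(Glu,Tyr) 4:1 substrate (20 µg/mL) and ATP (10 mM solution) in 50 mM HEPES pH 7.0 buffer containing DTT, MgCl₂, MnCl₂, 0.1% NaN₃; compounds at various concentrations in 1% DMSO. Inhibition normalised to enzyme-free and uninhibited controls; IC50 from inhibition curves.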

[7] = target: T1, Receptor-type tyrosine-protein kinase FLT3 (Homo sapiens, UniProt P36888); experiment: Inhibition of FLT-3 (unknown origin) using poly (Glu, Tyr) 4:1 as substrate after 30 mins by HTRF assay
T1 sequence (P36888 whole entry): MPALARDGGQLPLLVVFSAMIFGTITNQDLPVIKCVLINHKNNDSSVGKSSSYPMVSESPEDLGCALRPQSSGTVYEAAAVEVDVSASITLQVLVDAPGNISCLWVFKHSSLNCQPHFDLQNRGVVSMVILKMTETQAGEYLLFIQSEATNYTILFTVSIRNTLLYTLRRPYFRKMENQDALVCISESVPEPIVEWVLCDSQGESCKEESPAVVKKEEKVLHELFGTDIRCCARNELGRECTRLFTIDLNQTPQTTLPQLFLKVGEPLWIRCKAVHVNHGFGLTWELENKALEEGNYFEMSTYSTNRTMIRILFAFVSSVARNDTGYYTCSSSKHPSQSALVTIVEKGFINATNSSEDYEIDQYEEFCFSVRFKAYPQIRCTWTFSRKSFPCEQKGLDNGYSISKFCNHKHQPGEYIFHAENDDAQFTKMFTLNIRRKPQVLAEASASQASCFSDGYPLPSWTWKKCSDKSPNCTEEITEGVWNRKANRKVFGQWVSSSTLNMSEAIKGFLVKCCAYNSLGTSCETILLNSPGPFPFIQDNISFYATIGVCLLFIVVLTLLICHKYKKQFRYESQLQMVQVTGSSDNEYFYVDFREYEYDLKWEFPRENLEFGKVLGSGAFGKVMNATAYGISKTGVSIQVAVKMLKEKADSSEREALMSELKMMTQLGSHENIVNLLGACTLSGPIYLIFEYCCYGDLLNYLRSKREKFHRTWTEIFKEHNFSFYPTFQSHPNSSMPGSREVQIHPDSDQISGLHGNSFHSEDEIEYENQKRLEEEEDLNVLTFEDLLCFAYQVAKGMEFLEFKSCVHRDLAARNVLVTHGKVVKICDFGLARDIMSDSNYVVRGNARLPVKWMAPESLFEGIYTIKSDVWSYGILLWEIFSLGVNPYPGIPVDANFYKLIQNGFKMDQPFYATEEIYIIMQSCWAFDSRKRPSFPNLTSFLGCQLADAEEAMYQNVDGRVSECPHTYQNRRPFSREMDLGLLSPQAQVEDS

[8] = target: Macrophage-stimulating protein receptor (Homo sapiens, UniProt Q04912); experiment: Inhibition of Ron (unknown origin) using poly (Glu, Tyr) 4:1 as substrate after 30 mins by HTRF assay
Procedure, shortened: as §1

[9] = target: Epidermal growth factor receptor (Homo sapiens, UniProt P00533); experiment: Inhibition of EGFR (unknown origin) using poly (Glu, Tyr) 4:1 as substrate after 30 mins by HTRF assay
Procedure, shortened: as §1

Sequence of Mast/stem cell growth factor receptor Kit (P10721 whole entry): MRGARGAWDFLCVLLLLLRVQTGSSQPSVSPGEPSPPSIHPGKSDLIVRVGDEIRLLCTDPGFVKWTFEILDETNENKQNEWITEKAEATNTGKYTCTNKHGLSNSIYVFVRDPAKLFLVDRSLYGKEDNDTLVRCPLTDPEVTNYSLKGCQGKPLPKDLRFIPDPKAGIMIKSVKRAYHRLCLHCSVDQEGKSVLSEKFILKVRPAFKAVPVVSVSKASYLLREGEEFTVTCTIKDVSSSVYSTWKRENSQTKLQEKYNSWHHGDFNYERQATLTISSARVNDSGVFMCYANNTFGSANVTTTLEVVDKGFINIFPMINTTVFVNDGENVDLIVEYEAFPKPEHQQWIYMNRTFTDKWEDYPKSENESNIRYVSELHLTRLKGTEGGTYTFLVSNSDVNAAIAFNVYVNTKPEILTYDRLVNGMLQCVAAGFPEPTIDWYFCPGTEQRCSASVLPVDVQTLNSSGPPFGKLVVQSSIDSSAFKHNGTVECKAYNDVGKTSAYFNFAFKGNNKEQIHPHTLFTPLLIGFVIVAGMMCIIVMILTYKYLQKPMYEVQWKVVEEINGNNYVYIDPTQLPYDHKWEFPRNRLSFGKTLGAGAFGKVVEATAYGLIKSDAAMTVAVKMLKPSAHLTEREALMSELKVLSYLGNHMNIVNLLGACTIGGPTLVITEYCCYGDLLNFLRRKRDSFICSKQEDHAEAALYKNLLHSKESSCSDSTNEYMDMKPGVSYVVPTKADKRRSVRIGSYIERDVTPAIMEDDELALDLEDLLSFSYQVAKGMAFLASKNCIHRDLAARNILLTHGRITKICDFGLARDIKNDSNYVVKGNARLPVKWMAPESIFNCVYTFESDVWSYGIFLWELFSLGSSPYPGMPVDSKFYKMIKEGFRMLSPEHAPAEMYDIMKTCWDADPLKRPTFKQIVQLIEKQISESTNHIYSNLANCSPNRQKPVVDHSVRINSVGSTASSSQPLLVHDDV
Sequence of Epidermal growth factor receptor (P00533 whole entry): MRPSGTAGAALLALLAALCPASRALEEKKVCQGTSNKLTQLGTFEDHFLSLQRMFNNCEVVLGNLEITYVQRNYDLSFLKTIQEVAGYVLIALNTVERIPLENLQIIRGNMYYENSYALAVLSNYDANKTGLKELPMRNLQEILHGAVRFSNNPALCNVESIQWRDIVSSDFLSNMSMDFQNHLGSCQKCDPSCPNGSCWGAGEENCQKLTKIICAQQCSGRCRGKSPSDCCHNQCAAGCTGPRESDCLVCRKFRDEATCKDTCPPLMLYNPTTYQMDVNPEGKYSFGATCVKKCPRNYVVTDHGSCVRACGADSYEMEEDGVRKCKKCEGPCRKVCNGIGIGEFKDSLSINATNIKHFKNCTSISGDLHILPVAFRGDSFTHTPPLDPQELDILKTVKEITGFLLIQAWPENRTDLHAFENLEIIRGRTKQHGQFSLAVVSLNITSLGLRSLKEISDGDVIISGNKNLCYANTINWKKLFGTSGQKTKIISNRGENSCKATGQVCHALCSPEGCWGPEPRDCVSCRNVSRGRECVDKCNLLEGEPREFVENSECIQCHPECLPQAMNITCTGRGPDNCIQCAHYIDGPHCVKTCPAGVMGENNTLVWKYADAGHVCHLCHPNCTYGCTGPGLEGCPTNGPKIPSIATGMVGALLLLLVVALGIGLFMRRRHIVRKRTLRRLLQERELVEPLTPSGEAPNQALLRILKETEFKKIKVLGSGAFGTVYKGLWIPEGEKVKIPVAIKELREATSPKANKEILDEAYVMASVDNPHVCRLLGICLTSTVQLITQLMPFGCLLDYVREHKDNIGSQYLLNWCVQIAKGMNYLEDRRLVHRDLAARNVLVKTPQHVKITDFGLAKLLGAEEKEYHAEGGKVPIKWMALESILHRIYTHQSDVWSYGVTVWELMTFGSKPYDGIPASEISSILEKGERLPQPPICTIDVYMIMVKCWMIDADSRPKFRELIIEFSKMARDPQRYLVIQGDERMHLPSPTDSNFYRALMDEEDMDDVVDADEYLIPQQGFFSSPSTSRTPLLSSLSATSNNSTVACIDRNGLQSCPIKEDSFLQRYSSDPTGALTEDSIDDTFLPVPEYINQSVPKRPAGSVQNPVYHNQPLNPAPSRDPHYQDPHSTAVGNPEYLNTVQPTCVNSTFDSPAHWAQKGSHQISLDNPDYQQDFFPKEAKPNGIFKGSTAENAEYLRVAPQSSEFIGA
Sequence of Hepatocyte growth factor receptor (P08581 whole entry): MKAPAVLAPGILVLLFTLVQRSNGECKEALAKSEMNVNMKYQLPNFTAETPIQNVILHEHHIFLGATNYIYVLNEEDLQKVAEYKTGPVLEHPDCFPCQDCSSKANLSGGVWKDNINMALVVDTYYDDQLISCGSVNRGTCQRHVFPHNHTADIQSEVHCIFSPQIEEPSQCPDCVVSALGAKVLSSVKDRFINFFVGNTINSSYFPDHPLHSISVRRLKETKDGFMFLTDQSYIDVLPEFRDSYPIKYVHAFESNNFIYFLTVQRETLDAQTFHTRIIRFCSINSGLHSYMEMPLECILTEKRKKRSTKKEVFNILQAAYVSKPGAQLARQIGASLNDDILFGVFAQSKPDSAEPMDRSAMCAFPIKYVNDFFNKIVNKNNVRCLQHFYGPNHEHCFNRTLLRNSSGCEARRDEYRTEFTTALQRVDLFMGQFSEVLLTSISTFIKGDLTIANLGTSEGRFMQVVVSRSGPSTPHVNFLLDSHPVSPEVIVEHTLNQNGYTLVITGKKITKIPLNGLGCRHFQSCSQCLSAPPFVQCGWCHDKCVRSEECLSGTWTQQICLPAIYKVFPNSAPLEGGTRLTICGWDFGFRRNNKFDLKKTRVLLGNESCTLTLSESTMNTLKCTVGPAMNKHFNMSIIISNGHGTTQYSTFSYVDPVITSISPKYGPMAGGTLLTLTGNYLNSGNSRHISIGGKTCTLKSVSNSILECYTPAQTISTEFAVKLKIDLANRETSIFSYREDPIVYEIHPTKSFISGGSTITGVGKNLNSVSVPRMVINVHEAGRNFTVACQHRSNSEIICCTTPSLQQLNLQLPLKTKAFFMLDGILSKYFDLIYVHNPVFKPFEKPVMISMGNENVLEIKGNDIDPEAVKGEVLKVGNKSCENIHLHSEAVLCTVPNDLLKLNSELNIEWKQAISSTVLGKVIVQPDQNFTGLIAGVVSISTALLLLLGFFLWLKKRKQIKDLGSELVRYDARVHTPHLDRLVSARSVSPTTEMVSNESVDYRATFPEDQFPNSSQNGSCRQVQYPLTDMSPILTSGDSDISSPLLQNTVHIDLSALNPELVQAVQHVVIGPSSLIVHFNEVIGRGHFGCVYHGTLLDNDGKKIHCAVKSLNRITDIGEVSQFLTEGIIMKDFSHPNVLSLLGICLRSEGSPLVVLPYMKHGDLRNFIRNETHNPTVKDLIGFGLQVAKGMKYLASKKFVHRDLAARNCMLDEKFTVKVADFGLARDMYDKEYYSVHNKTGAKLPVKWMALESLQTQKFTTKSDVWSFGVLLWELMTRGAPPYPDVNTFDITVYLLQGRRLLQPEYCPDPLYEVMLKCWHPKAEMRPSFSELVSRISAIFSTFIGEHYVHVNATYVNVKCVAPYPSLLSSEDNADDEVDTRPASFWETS
Sequence of Vascular endothelial growth factor receptor 2 (P35968 whole entry): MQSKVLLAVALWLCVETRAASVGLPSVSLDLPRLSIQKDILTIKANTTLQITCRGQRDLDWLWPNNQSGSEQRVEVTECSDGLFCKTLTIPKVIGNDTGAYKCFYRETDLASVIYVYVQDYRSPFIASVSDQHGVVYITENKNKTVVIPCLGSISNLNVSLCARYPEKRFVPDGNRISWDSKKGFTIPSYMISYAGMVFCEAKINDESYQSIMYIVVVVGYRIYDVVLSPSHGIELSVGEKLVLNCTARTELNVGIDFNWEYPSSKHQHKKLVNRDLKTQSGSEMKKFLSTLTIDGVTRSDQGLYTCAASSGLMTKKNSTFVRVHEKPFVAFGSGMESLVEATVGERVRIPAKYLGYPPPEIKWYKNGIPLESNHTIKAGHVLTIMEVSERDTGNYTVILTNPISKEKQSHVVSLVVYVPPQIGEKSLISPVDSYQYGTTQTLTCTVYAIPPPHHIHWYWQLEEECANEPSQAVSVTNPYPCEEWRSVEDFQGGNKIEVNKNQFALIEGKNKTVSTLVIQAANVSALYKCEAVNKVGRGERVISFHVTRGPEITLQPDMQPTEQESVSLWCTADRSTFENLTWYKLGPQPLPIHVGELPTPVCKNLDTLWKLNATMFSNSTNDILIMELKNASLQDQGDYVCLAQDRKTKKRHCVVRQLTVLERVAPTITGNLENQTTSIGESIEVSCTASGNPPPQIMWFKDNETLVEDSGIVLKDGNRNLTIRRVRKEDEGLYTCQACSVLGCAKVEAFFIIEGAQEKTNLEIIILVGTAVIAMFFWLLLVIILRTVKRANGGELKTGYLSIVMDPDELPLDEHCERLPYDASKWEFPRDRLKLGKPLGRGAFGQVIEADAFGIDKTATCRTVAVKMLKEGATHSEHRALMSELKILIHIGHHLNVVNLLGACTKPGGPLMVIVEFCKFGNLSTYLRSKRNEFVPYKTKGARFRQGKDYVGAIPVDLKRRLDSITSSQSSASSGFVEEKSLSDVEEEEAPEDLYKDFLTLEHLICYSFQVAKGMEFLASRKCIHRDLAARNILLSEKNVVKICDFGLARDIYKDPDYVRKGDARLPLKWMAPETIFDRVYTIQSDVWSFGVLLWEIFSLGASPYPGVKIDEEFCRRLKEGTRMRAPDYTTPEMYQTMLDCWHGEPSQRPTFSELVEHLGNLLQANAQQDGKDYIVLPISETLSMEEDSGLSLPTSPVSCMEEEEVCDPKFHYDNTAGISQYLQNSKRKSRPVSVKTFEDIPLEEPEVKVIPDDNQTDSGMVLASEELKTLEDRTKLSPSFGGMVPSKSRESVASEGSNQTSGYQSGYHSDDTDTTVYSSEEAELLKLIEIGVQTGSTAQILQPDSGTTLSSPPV

SMILES | IC50 (A549) [µM] | IC50 (cells [1]) [µM] | IC50 (HT-29) [µM] | IC50 (cells [2]) [µM] | IC50 [3] [µM] | Ratio IC50 [4] | Ratio IC50 (MKN-45) | IC50 [5] [µM] | IC50 [6] [µM] | IC50 [7] [µM] | IC50 [8] [µM] | IC50 [9] [µM]
COc1cc2c(Oc3ccc(NC(=O)c4c(C)n(-c5ccc(C)cc5)c(=O)n4C)cc3F)ccnc2cc1OCCCN1CCN(C)CC1 | 0.83 | 0.51 | 0.49 | 0.36 |  |  |  |  |  |  |  | 
COc1cc2c(Oc3ccc(NC(=O)c4c(C)n(-c5ccc(F)c(Cl)c5)c(=O)n4C)cc3F)ccnc2cc1OCCCN1CCN(C)CC1 | 0.38 | 0.21 | 0.14 | 0.073 |  |  |  |  |  |  |  | 
COc1cc2c(Oc3ccc(NC(=O)c4c(C)n(-c5ccc(Br)cc5)c(=O)n4C)cc3F)ccnc2cc1OCCCN1CCN(C)CC1 | 0.48 | 0.36 | 0.29 | 0.12 |  |  |  |  |  |  |  | 
COc1cc2c(Oc3ccc(NC(=O)c4[nH]c(=O)n(-c5ccccc5Cl)c4C)cc3F)ccnc2cc1OCCCN1CCN(C)CC1 | 0.25 | 0.1 | 0.086 | 0.014 | 0.00142 | 2.1 | 8.6 | 0.0926 | 0.0382 | 0.134 | 0.27 | > 100
COc1cc2c(Oc3ccc(NC(=O)c4c(C)n(-c5ccc(Br)cc5)c(=O)n4C)cc3F)ccnc2cc1OCCCN1CCC(C)CC1 | 0.68 | 0.55 | 0.28 | 0.16 |  |  |  |  |  |  |  | 
COc1cc2c(Oc3ccc(NC(=O)c4c(C)n(-c5ccc(C(F)(F)F)cc5)c(=O)n4C)cc3F)ccnc2cc1OCCCN1CCN(C)CC1 | 0.5 | 0.36 | 0.26 | 0.098 |  |  |  |  |  |  |  | 
COc1cc2c(Oc3ccc(NC(=O)c4c(C)n(-c5ccc(F)cc5)c(=O)n4C)cc3F)ccnc2cc1OCCCN1CCC(C)CC1 | 0.52 | 0.25 | 0.24 | 0.084 |  |  |  |  |  |  |  | 
COc1cc2c(Oc3ccc(NC(=O)c4c(C)n(-c5ccc(F)c(Cl)c5)c(=O)n4C)cc3F)ccnc2cc1OCCCN1CCC(C)CC1 | 0.43 | 0.25 | 0.2 | 0.089 |  |  |  |  |  |  |  | 
COc1cc2c(Oc3ccc(NC(=O)c4c(C)n(-c5ccc(F)c(F)c5)c(=O)n4C)cc3F)ccnc2cc1OCCCN1CCN(C)CC1 | 0.4 | 0.24 | 0.18 | 0.086 |  |  |  |  |  |  |  | 
COc1cc2c(Oc3ccc(NC(=O)c4c(C)n(-c5ccccc5C(F)(F)F)c(=O)n4C)cc3F)ccnc2cc1OCCCN1CCN(C)CC1 | 0.37 | 0.19 | 0.13 | 0.069 |  |  |  |  |  |  |  | 
COc1cc2c(Oc3ccc(NC(=O)c4c(C)n(-c5ccc(F)c(F)c5)c(=O)n4C)cc3F)ccnc2cc1OCCCN1CCOCC1 | 0.62 | 0.54 | 0.39 | 0.17 |  |  |  |  |  |  |  | 
COc1cc2c(Oc3ccc(NC(=O)c4c(C)n(-c5ccccc5Cl)c(=O)n4C)cc3F)ccnc2cc1OCCCN1CCC(C)CC1 | 0.32 | 0.18 | 0.15 | 0.043 |  |  |  |  |  |  |  | 
COc1ccc(-n2c(C)c(C(=O)Nc3ccc(Oc4ccnc5cc(OCCCN6CCN(C)CC6)c(OC)cc45)c(F)c3)n(C)c2=O)cc1 | 0.96 | 0.69 | 0.56 | 0.44 |  |  |  |  |  |  |  | 
COc1cc2c(Oc3ccc(NC(=O)c4c(C)n(-c5ccc(C(F)(F)F)cc5)c(=O)n4C)cc3F)ccnc2cc1OCCCN1CCC(C)CC1 | 0.54 | 0.41 | 0.36 | 0.13 |  |  |  |  |  |  |  | 
COc1ccc(-n2c(C)c(C(=O)Nc3ccc(Oc4ccnc5cc(OCCCN6CCC(C)CC6)c(OC)cc45)c(F)c3)n(C)c2=O)cc1 | 1.04 | 0.94 | 0.79 | 0.49 |  |  |  |  |  |  |  | 
COc1cc2c(Oc3ccc(NC(=O)c4c(C)n(-c5ccc(OC(F)(F)F)cc5)c(=O)n4C)cc3F)ccnc2cc1OCCCN1CCC(C)CC1 | 0.62 | 0.59 | 0.4 | 0.14 |  |  |  |  |  |  |  | 

SMILES | IC50 (A549) [µM] | IC50 (cells [1]) [µM] | IC50 (HT-29) [µM] | IC50 (cells [2]) [µM] | IC50 [3] [µM] | Ratio IC50 [4] | Ratio IC50 (MKN-45) | IC50 [5] [µM] | IC50 [6] [µM] | IC50 [7] [µM] | IC50 [8] [µM] | IC50 [9] [µM]
COc1cc2c(Oc3ccc(NC(=O)c4c(C)n(-c5ccccc5)c(=O)n4C)cc3F)ccnc2cc1OCCCN1CCC(C)CC1 | 0.66 | 0.59 | 0.36 | 0.21 |  |  |  |  |  |  |  | 
COc1cc2c(Oc3ccc(NC(=O)c4c(C)n(-c5cccc(C(F)(F)F)c5)c(=O)n4C)cc3F)ccnc2cc1OCCCN1CCN(C)CC1 | 0.77 | 0.57 | 0.43 | 0.2 |  |  |  |  |  |  |  | 
COc1cc2c(Oc3ccc(NC(=O)c4c(C)n(-c5ccccc5)c(=O)n4C)cc3F)ccnc2cc1OCCCN1CCOCC1 | 0.98 | 0.79 | 0.74 | 0.32 |  |  |  |  |  |  |  | 
COc1cc2c(Oc3ccc(NC(=O)c4c(C)n(-c5ccc(F)c(F)c5)c(=O)n4C)cc3F)ccnc2cc1OCCCN1CCC(C)CC1 | 0.53 | 0.23 | 0.23 | 0.095 |  |  |  |  |  |  |  | 
COc1cc2c(Oc3ccc(NC(=O)c4c(C)n(-c5cccc(C(F)(F)F)c5)c(=O)n4C)cc3F)ccnc2cc1OCCCN1CCC(C)CC1 | 0.88 | 0.58 | 0.52 | 0.32 |  |  |  |  |  |  |  | 
COc1cc2c(Oc3ccc(NC(=O)c4c(C)n(-c5ccccc5)c(=O)n4C)cc3F)ccnc2cc1OCCCN1CCCC1 | 1.46 | 1.03 | 0.94 | 0.51 |  |  |  |  |  |  |  | 
COc1cc2c(Oc3ccc(NC(=O)c4c(C)n(-c5ccccc5)c(=O)n4C)cc3F)ccnc2cc1OCCCN1CCN(C)CC1 | 0.6 | 0.42 | 0.3 | 0.19 |  |  |  |  |  |  |  | 
COc1cc2c(Oc3ccc(NC(=O)c4c(C)n(-c5ccccc5C(F)(F)F)c(=O)n4C)cc3F)ccnc2cc1OCCCN1CCC(C)CC1 | 0.45 | 0.22 | 0.14 | 0.081 |  |  |  |  |  |  |  | 
COc1cc2c(Oc3ccc(NC(=O)c4c(C)n(-c5ccccc5Cl)c(=O)n4C)cc3F)ccnc2cc1OCCCN1CCN(C)CC1 | 0.31 | 0.13 | 0.12 | 0.037 |  |  |  |  |  |  |  | 
COc1cc2c(Oc3ccc(NC(=O)c4c(C)n(-c5ccc(OC(F)(F)F)cc5)c(=O)n4C)cc3F)ccnc2cc1OCCCN1CCN(C)CC1 | 0.44 | 0.34 | 0.27 | 0.12 |  |  |  |  |  |  |  | 
COc1cc2c(Oc3ccc(NC(=O)c4c(C)n(-c5ccc(F)cc5)c(=O)n4C)cc3F)ccnc2cc1OCCCN1CCN(C)CC1 | 0.43 | 0.26 | 0.19 | 0.067 |  |  |  |  |  |  |  | 
COc1cc2c(Oc3ccc(NC(=O)c4c(C)n(-c5ccc(Cl)cc5)c(=O)n4C)cc3F)ccnc2cc1OCCCN1CCC(C)CC1 | 0.42 | 0.2 | 0.17 | 0.062 |  |  |  |  |  |  |  | 
COc1cc2c(Oc3ccc(NC(=O)c4c(C)n(-c5ccc(C)cc5)c(=O)n4C)cc3F)ccnc2cc1OCCCN1CCC(C)CC1 | 1.12 | 0.94 | 0.79 | 0.43 |  |  |  |  |  |  |  | 
COc1cc2c(Oc3ccc(NC(=O)c4c(C)n(-c5ccc(Cl)cc5)c(=O)n4C)cc3F)ccnc2cc1OCCCN1CCN(C)CC1 | 0.36 | 0.17 | 0.14 | 0.058 |  |  |  |  |  |  |  | 
COc1cc2c(Oc3ccc(NC(=O)c4c(C)n(-c5ccccc5)c(=O)n4C)cc3F)ccnc2cc1OCCCN1CCCCC1 | 0.79 | 0.65 | 0.56 | 0.24 |  |  |  |  |  |  |  | 
